# Assay results as given in ChEMBL document CHEMBL1122980, “Stereoselective metabolism of conformational analogues of warfarin by beta-naphthoflavone-inducible cytochrome P-450” (J Med Chem, 1985).
# Organism: Rattus norvegicus
# Test: Rate of metabolism in liver microsomes (BNF treated rats)
# Type: ADME
# How it was run: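 Liver microsomes pooled from three male Sprague–Dawley rats (140–170 g) given BNF ip (80 mg/kg in corn oil) daily for 3 days, taken on day 4. Microsomal protein 2 mg/mL. Substrate added after 2-min equilibration, 200 μg/mL in acetone, or warfarin also in pH 7.4 phosphate buffer. Incubated 20 min at 37 °C, triplicate. Hydroxy metabolites quantified by GC/MS against deuterated internal standards. Rates given per nmol P-450 per min, mean ±SD.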
Structure (SMILES),RPF,Metabolism rate
CO[C@]1(C)C[C@H](c2ccc(O)cc2)c2c(c3ccccc3oc2=O)O1,52 pM nM-1,–
COc1c([C@@H](CC(C)=O)c2ccccc2)c(=O)oc2cc(O)ccc12,31.2 pM nM-1,–
COC1(C)C[C@@H](c2ccccc2)c2c(c3ccc(O)cc3oc2=O)O1 (some centres undefined),13.9 pM nM-1,–
CC(=O)C[C@@H](c1ccccc1)c1c(O)c2ccc(O)cc2oc1=O,195 pmol/min/nmol,216.8 pmol/min/nmol P-450
CC(=O)C[C@H](c1ccc(O)cc1)c1c(O)c2ccccc2oc1=O,–,22.4 pmol/min/nmol P-450
COC1(C)C[C@H](c2ccccc2)c2c(c3cc(O)ccc3oc2=O)O1 (some centres undefined),20.3 pM nM-1,–
COc1c([C@@H](CC(C)=O)c2ccccc2)c(=O)oc2ccc(O)cc12,19.1 pM nM-1,–
CO[C@]1(C)C[C@H](c2ccccc2)c2c(c3cccc(O)c3oc2=O)O1,14.9 pM nM-1,–
COc1c([C@H](CC(C)=O)c2ccccc2)c(=O)oc2cc(O)ccc12,8.3 pM nM-1,–
CO[C@@]1(C)C[C@@H](c2ccccc2)c2c(c3cccc(O)c3oc2=O)O1,34.6 pM nM-1,–
CO[C@@]1(C)C[C@H](c2ccccc2)c2c(c3cccc(O)c3oc2=O)O1,15.1 pM nM-1,–
CO[C@]1(C)C[C@@H](c2ccccc2)c2c(c3cccc(O)c3oc2=O)O1,42.8 pM nM-1,–
CO[C@]1(C)C[C@@H](c2ccccc2)c2c(c3ccc(O)cc3oc2=O)O1,14.9 pM nM-1,–
COC1(C)C[C@H](c2ccccc2)c2c(c3ccc(O)cc3oc2=O)O1 (some centres undefined),19.3 pM nM-1,–
CO[C@]1(C)C[C@@H](c2ccccc2)c2c(c3cc(O)ccc3oc2=O)O1,24.1 pM nM-1,–
CC(=O)C[C@@H](c1ccc(O)cc1)c1c(O)c2ccccc2oc1=O,–,13.7 pmol/min/nmol P-450
COC1(C)C[C@@H](c2ccccc2)c2c(c3cc(O)ccc3oc2=O)O1 (some centres undefined),14.8 pM nM-1,–
CC(=O)C[C@@H](c1ccccc1)c1c(O)c2cc(O)ccc2oc1=O,37.1 pmol/min/nmol,41.2 pmol/min/nmol P-450
COC1(C)C[C@@H](c2ccc(O)cc2)c2c(c3ccccc3oc2=O)O1 (some centres undefined),64.8 pM nM-1,–
COc1c([C@H](CC(C)=O)c2ccc(O)cc2)c(=O)oc2ccccc12,85.3 pM nM-1,–
COc1c([C@@H](CC(C)=O)c2ccc(O)cc2)c(=O)oc2ccccc12,47.8 pM nM-1,–
CC(=O)C[C@H](c1ccccc1)c1c(O)c2cc(O)ccc2oc1=O,102 pmol/min/nmol,113.7 pmol/min/nmol P-450
COC1(C)C[C@H](c2ccc(O)cc2)c2c(c3ccccc3oc2=O)O1 (some centres undefined),76.2 pM nM-1,–
CO[C@]1(C)C[C@H](c2ccccc2)c2c(c3ccc(O)cc3oc2=O)O1,12.8 pM nM-1,–
CO[C@]1(C)C[C@@H](c2ccc(O)cc2)c2c(c3ccccc3oc2=O)O1,73.5 pM nM-1,–
COc1c([C@H](CC(C)=O)c2ccccc2)c(=O)oc2ccc(O)cc12,11.5 pM nM-1,–
